Most compounds without a hit are left out; they make up all but 2.4% or so of the library.
S1P4 antag = antagonists of human S1P4 receptor; O95977; S1P4-expressing cells, antagonist mode, reporter read-out; inhibition, % at 4.98 µM; 0.26% of 220,000 active; AID 1510; in the data active = inhibition above about 29%;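 note: 0% = wells stimulated with agonist and 100% = vehicle wells without agonist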
Target sequence (O95977 whole entry, looked up): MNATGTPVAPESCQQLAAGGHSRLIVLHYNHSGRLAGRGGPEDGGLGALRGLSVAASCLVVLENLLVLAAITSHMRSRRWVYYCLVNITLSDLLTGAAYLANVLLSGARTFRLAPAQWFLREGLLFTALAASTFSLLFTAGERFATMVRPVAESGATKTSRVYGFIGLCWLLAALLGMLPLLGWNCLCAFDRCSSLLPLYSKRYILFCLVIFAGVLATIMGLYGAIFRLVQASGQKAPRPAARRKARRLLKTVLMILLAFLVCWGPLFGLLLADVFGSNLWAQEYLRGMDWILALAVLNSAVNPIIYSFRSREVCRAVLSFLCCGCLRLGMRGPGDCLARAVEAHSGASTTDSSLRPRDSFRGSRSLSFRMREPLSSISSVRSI
NPY-Y1 antag = NPY-Y1 (human) receptor antagonism | P25929 | HEK293-CNG Y1 cells, membrane potential fluorescence; NPY at EC95, then isoproterenol | inhibition, % at 3.6 µM | 1% of 200,000 active;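 active = inhibition above the campaign mean inhibition of all tested compounds plus 3 SD, cut at about 20% in these data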;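 note: 0% = DMSO wells given NPY plus isoproterenol and 100% = isoproterenol alone without NPY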
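Material: HEK293 cells co-expressing NPY Y1 receptor and cyclic-nucleotide gated channel. Timing: compound incubation 1 h at room temperature, readout 45 min post-stimulation. Signal: fluorescence, membrane potential probe.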
NPY-Y1 PAM-ag = potentiators or agonists of human neuropeptide Y receptor Y1; NPY-Y1 expressing cells, potentiator/agonist activation; P25929; 0.37% of 220,000 active; activation, % at 3.6 µM; AID 1304; in the data active = activation above about 33%, passing the limit was not always enough;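 note: cells stimulated with NPY at EC10 then isoproterenol at EC100; 0% = low agonist plus stimulus and 100% = saturating agonist plus stimulus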
NPY Y2 blocker = blocks the human neuropeptide Y Y2 receptor. P49146. NPY-Y2 expressing cells, antagonist mode. inhibition, % at 2.7 µM. 0.99% of 140,000 active. AID 793; in the data active = inhibition above about 17%;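 note: 0% = vehicle with agonist challenge and 100% = reference antagonist with challenge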
S1P4 agonist = activates the human S1P4 receptor. S1P4-expressing cell line, agonist reporter assay. activation, % at 4.98 µM. 0.35% of 220,000 active. AID 1509; in the data active = activation above about 11%;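 note: 0% = DMSO vehicle and 100% = reference agonist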
NPY-Y2 PAM-ag = potentiates or activates human NPY-Y2 receptor; P49146; cells expressing NPY-Y2, potentiator/agonist read-out; activation, % at 3.6 µM; 0.45% of 220,000 active; AID 1359; in the data active = activation above about 27%;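 note: cells stimulated with NPY near EC25 plus isoproterenol at EC100; 0% = vehicle plus submaximal agonist and 100% = vehicle plus saturating agonist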
* = called active by the depositor.

For Cc1cc(C2(c3ccc(O)c(C)c3)C(=O)Nc3ccccc32)ccc1O the results were S1P4 antag -3, NPY-Y1 antag -2, NPY-Y1 PAM-ag 6, NPY Y2 blocker -1, S1P4 agonist 0 and NPY-Y2 PAM-ag 24.
Cc1c(NC(=O)c2cccs2)cccc1-c1nc2ccccc2s1 was read as S1P4 antag -17, NPY-Y1 antag -3, NPY-Y1 PAM-ag 46*, NPY Y2 blocker 6, S1P4 agonist 1 and NPY-Y2 PAM-ag 27*.
`Cc1cccc2c1NC(=O)C2(c1ccc(O)cc1)c1ccc(O)cc1` gave S1P4 antag 98*, NPY-Y1 antag 116*, NPY-Y1 PAM-ag -39, NPY Y2 blocker 114*, S1P4 agonist -5 and NPY-Y2 PAM-ag -14.
CCOC(=O)CS(=O)(=O)c1ccc(C(F)(F)F)cn1 was read as S1P4 antag 3, NPY-Y1 antag 1, NPY-Y1 PAM-ag -14, NPY Y2 blocker 1, S1P4 agonist -2 and NPY-Y2 PAM-ag 16.
For CC1C(c2ccccc2)N(C)C(c2ccccc2)C(C)C1(O)C#Cc1ccccc1 (configuration not stated) the results were S1P4 antag -12, NPY-Y1 antag 14, NPY-Y1 PAM-ag -34, NPY Y2 blocker 18*, S1P4 agonist 40* and NPY-Y2 PAM-ag -12.
`O=C(/C=C/c1ccc(Cl)cc1Cl)NCCSc1ccccc1` gave S1P4 antag 1, NPY-Y1 antag 3, NPY-Y1 PAM-ag -6, NPY Y2 blocker 10, S1P4 agonist 0 and NPY-Y2 PAM-ag -23.
For O=C(/C=C/c1cccc2ccccc12)NCCC1=CCCCC1 the results were S1P4 antag -13, NPY-Y1 antag 32*, NPY-Y1 PAM-ag -50, NPY Y2 blocker 22*, S1P4 agonist 1 and NPY-Y2 PAM-ag -21.
Screening Cn1nnnc1SCc1ccccc1F returned S1P4 antag -14, NPY-Y1 antag 5, NPY-Y1 PAM-ag 0, NPY Y2 blocker 3, S1P4 agonist 0 and NPY-Y2 PAM-ag 3.
Screening COc1ccc2c(c1)c(=O)c(Br)c(C)n2Cc1ccccc1 returned S1P4 antag 5, NPY-Y1 antag 2, NPY-Y1 PAM-ag -10, NPY Y2 blocker 25*, S1P4 agonist 1 and NPY-Y2 PAM-ag -7.
For CNC(=S)N(CCc1c(C)[nH]c2ccc(Cl)cc12)Cc1cccs1 the results were S1P4 antag -11, NPY-Y1 antag -12, NPY-Y1 PAM-ag 49*, S1P4 agonist 2 and NPY-Y2 PAM-ag 44*.
Screening COc1cc(C(=O)Nc2ccc3c(c2)N(C(=O)CN2CCN(C)CC2)c2ccccc2CC3)cc(OC)c1OC returned S1P4 antag -1, NPY-Y1 PAM-ag 14, S1P4 agonist -1 and NPY-Y2 PAM-ag -8.
Cc1nc2c(c3c1[nH]c1ccccc13)C(O)CC(C)(C)C2 (configuration not stated) was read as S1P4 antag -15, NPY-Y1 antag 3, NPY-Y1 PAM-ag -27, NPY Y2 blocker 6, S1P4 agonist -2 and NPY-Y2 PAM-ag -10.
For COc1ccc(C2Nc3ccccc3C(=O)N2Cc2ccco2)cc1CN1C(=O)c2ccccc2C1=O (configuration not stated) the results were S1P4 antag -6, NPY-Y1 antag -4, NPY-Y1 PAM-ag 30, NPY Y2 blocker 1, S1P4 agonist -1 and NPY-Y2 PAM-ag -9.
Screening CC(=O)NC(CCS(C)(=O)=O)C(=O)Nc1c(F)cccc1F (configuration not stated) returned S1P4 antag 15, NPY-Y1 antag -4, NPY-Y1 PAM-ag 14, NPY Y2 blocker -1, S1P4 agonist 0 and NPY-Y2 PAM-ag 2.
Screening N#CCc1ccc(NC(=O)Nc2cccc(Cl)c2)cc1 returned S1P4 antag 0, NPY-Y1 antag -18, NPY-Y1 PAM-ag 37*, NPY Y2 blocker -3, S1P4 agonist 0 and NPY-Y2 PAM-ag 20.
For CC(=O)N1CCN(c2ccccc2NC(=O)Cc2ccc(Cl)cc2)CC1 the results were S1P4 antag -3, NPY-Y1 antag 4, NPY-Y1 PAM-ag -5, S1P4 agonist -1 and NPY-Y2 PAM-ag -2.
Screening Brc1csc(/C=N/Nc2nc3ccccc3s2)c1 returned S1P4 antag 2, NPY-Y1 antag 3, NPY-Y1 PAM-ag -12, NPY Y2 blocker 1, S1P4 agonist 2 and NPY-Y2 PAM-ag 1.
Screening O=C(O)/C=C\C(=O)Nc1ccccc1C(=O)N1CCN(c2ccc(Cl)cc2)CC1 returned S1P4 antag 0, NPY-Y1 antag 2, NPY-Y1 PAM-ag 91*, NPY Y2 blocker 1, S1P4 agonist -1 and NPY-Y2 PAM-ag 31*.
`CN(Cc1ccccn1)Cc1nc(COc2ccccc2)no1` gave S1P4 antag -16, NPY-Y1 antag 1, NPY-Y1 PAM-ag 8, S1P4 agonist 0 and NPY-Y2 PAM-ag -6.
C=CCSC(=S)Nc1c(C)n(C)n(-c2ccccc2)c1=O was read as S1P4 antag -12, NPY-Y1 antag -1, NPY-Y1 PAM-ag -5, S1P4 agonist 3 and NPY-Y2 PAM-ag 7.
Screening OCc1cc(C(O)CNCCCCCCOCCCCc2ccccc2)ccc1O (configuration not stated) returned S1P4 antag -1, NPY-Y1 antag -11, NPY-Y1 PAM-ag 78*, S1P4 agonist -1 and NPY-Y2 PAM-ag 86*.
For Cc1nc2c(C)cccc2c2c1CCN2c1ccccc1F the results were S1P4 antag -6, NPY-Y1 PAM-ag -15, S1P4 agonist 1 and NPY-Y2 PAM-ag -14.
`Cc1noc(C)c1CSc1nc2ccccc2c(=O)n1-c1ccccc1` gave S1P4 antag -22, NPY-Y1 antag 24*, NPY-Y1 PAM-ag -19, NPY Y2 blocker 18*, S1P4 agonist 2 and NPY-Y2 PAM-ag -6.
For COc1ccccc1-n1c(=O)c(C#N)c(-c2ccc([N+](=O)[O-])cc2)c2cc(C(=O)c3cc(F)ccc3O)cnc21 the results were S1P4 antag 9, NPY-Y1 antag -2, NPY-Y1 PAM-ag 19, S1P4 agonist -2 and NPY-Y2 PAM-ag 0.
Screening Cc1[nH]nc(-c2ccc(O)cc2O)c1-c1ccc(Cl)cc1 returned S1P4 antag -30, NPY-Y1 antag -12, NPY-Y1 PAM-ag 21, NPY Y2 blocker -1, S1P4 agonist 4 and NPY-Y2 PAM-ag 48*.
Screening Cc1ccc(NC(=O)C2CCN(S(=O)(=O)c3ccc(F)cc3)CC2)cc1 returned S1P4 antag 3, NPY-Y1 antag -2, NPY-Y1 PAM-ag 113*, NPY Y2 blocker 2, S1P4 agonist 0 and NPY-Y2 PAM-ag 105*.
Screening CC(C)CNc1oc(-c2ccc(F)cc2)nc1C#N returned S1P4 antag 0, NPY-Y1 antag 7, NPY-Y1 PAM-ag -25, NPY Y2 blocker 4, S1P4 agonist 0 and NPY-Y2 PAM-ag -1.

Source: PubChem
